Bioassay records as filed in PubChem.
CHRM4 PAM = positive allosteric modulators of human muscarinic M4 receptor; CHO-K1 hM4/Gqi5, Fluo-8 calcium fluorescence, ACh EC20; 0% = ACh EC20, 100% = maximal ACh; activation, % at 3 µM; hit rate 0.4% among 360,000; AID 624126;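 active means activation above its plate's cutoff, the mean activation of sample wells plus 3 SD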
V1aR counter = V1a receptor agonism, counter-screen for OXTR agonists | hit rate 0.25% among 320,000 | AID 2797 | activation, % at 3 µM | CHO-V1R cells, Fluo-8 calcium fluorescence, agonist mode; 0% DMSO, 100% 3 nM vasopressin;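 active means activation above the mean activation of all tested compounds plus 3 SD, per screening run, cut at about 20% in these data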;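 further: signal is peak over basal fluorescence ratio across a 100 second FLIPR read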
M4 ag = CHRM4 agonism in calcium assay. P08173. CHO-K1 hM4/Gqi5, Fluo-8 calcium fluorescence; vehicle 0%, full acetylcholine response 100%. activation, % at 3 µM. hit rate 0.14% among 360,000. AID 624127;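 active means activation above the run mean over all test wells plus 3 SD, cut at about 32% in these data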;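 further: peak over basal fluorescence ratio per well then scaled between controls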
OXTR potentiator = potentiators of human oxytocin receptor; P30559; CHO-OTR cells, Fluo-8 calcium fluorescence, potentiator mode; 0% = oxytocin EC15, 100% = EC100; activation, % at 3 µM; hit rate 0.061% among 320,000;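 active means activation above that plate's cutoff, the mean activation of tested compounds plus 3 SD, cut at about 6.6% in these data, passing the limit was not always enough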
Target sequence (P30559 whole entry, looked up): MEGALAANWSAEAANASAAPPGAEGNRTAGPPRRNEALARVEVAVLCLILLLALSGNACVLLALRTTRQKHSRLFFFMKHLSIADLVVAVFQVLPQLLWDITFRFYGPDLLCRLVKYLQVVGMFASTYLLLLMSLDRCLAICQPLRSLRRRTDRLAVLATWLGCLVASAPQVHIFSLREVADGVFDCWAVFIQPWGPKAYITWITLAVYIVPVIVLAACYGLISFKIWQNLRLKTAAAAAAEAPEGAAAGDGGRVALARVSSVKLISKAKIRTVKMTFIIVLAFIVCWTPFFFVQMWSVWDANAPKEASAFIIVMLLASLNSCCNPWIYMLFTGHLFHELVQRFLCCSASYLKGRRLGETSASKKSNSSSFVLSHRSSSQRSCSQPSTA
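Replication – single well per compound, singlicate · Assay system – CHO cell line stably expressing human OTR · Timing – 6 min pre-incubation, 100 s read · Measure – normalized max/min fluorescence ratio, % activation · Doses – 3.0 µM, one dose · Detection – Fluo-8 calcium dye fluorescence · Probe or stimulus – oxytocin near EC15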
M4 antag = CHRM4 antagonism in calcium assay. hit rate 0.73% among 360,000. CHO-hM4 cells, ACh EC80, Fluo-8 calcium fluorescence. inhibition, % at 3 µM. AID 624125. P08173;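 active means inhibition above its plate's cutoff, the mean inhibition of sample wells plus 3 SD, cut at about 27% in these data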
OXTR agonist = agonists of human oxytocin receptor. P30559. CHO-OTR cells, Fluo-8 calcium fluorescence; normalized: DMSO 0%, oxytocin 100%. activation, % at 3 µM. hit rate 0.32% among 320,000;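 active means activation above the mean of all tested compounds plus 3 SD, cutoff set per screening run, cut at about 20% in these data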;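 further: peak over basal fluorescence ratio from a 100 s FLIPR kinetic read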
A number is an active result; – = inactive; · = no result given. Sampled rows, rich in hits. Any-hit rate of the full collection: about 1.5%.

SMILES	CHRM4 PAM	V1aR counter	M4 ag	OXTR potentiator	M4 antag	OXTR agonist
COc1ccc(C(=O)Nc2ccc(Cl)cc2F)cc1S(=O)(=O)N1CCCC1	–	–	–	–	–	–
N/C(=N\NC(=O)c1ccc(F)cc1)c1cc2ccccc2oc1=O	–	–	–	–	–	–
COc1ccc(N2C(=O)c3ccccc3C(C)(C)C2=O)cc1	–	–	–	–	–	–
Cc1ccc(CCN2CC(C(=O)NCCCN3CCC(C)CC3)CC2=O)cc1 (stereo unspecified)	–	–	–	–	–	–
COCCNC(=O)C[C@@H]1C[C@H]2c3cc(NC(=O)Nc4ccc(F)cc4)ccc3O[C@H]2[C@H](CO)O1	–	·	–	·	–	·
COc1ccc(C(CNC(=O)c2ccc(OCc3c(C)noc3C)cc2)N2CCCC2)cc1 (stereo unspecified)	–	–	–	–	–	–
CC(Sc1ccsc1[N+](=O)[O-])C(=O)NCc1ccco1 (stereo unspecified)	23	–	–	–	–	–
CCOc1ccc2cc(S(=O)(=O)N3CCN(C)CC3)ccc2c1	15.0	–	–	–	–	–
CC(C)CNC(=O)COC(=O)C1c2ccccc2Oc2ccccc21	–	–	–	–	–	–
COc1cccc(-c2sc3ccccc3c2-c2ccc(OCCN(C)C)cc2)c1	–	–	–	–	47	–
CCC1CCCCN1C/C=C/c1ccccc1[N+](=O)[O-] (stereo unspecified)	–	–	–	–	54	–
C=C(C)CSc1nncn1/N=C/c1ccc(OC)cc1	30.4	–	–	–	–	–
Cc1nc2ccccn2c1-c1csc(Nc2cccc(O)c2)n1	–	·	–	·	–	·
COC(=O)c1ccc(C2C(C(=O)c3ccco3)=C(O)C(=O)N2CC2CCCO2)cc1 (stereo unspecified)	–	–	–	–	–	–
CCCCc1cc(O)c(CCCC)c(O)c1	–	81	106	–	52	86
COc1ccc(/C=N/OCC(=O)Nc2ccc3c(c2)OCO3)c(OC)c1	–	–	–	–	38	–
CN(CC(=O)Nc1ccc(N2CCOCC2)cc1)CC(=O)Nc1cccc(C#N)c1	23	–	–	–	–	–
COc1ccc(C2Oc3ccccc3N2C(C)=O)cc1 (stereo unspecified)	–	–	–	–	31	–
N#Cc1ccc(C(C(=O)NC2CCCCC2)n2c(=O)c(-c3ccccc3)nc3ccccc32)cc1 (stereo unspecified)	–	·	–	·	–	·
CC(NC(=O)c1ccccc1SCC(=O)N1CCCC1)c1ccc(F)cc1 (stereo unspecified)	–	–	–	–	–	–
CC(O)CN(CC(C)O)c1ccc2c(c1)Cc1cc([N+](=O)[O-])ccc1-2 (stereo unspecified)	–	·	90	·	34	·
OC(C#CCCN1CCCCC1)(c1ccccc1)c1ccccc1	–	–	–	–	95	–
O=C(CCn1c(=S)[nH]c2ccccc2c1=O)NCC1CCCO1 (stereo unspecified)	19	–	–	–	–	–
CC1CCN(CCOc2ccc(C(=O)c3ccccc3)cc2)CC1	–	–	–	–	43	–
CC(C)NC(=O)C1(C)CSCC(=O)N1Cc1cccc(F)c1 (stereo unspecified)	–	·	–	·	–	·
SMILES	CHRM4 PAM	V1aR counter	M4 ag	OXTR potentiator	M4 antag	OXTR agonist
COC(=O)Cc1ccc(OC2(C)CCN(Cc3ccccc3)C2)cc1 (stereo unspecified)	–	·	–	·	63	·
COc1ccc(-c2cc(C(=O)N3CCN(c4ccccc4O)CC3)c3ccccc3n2)cc1	–	–	–	–	29	–
CC12C=CC(=O)C=C1CCC1C2C(O)CC2(C)C1CCC2(O)C(=O)CO (stereo unspecified)	–	·	–	·	88	·
COc1cccc(OC)c1OCCCCN1CCC(Cc2ccccc2)CC1	–	–	–	–	–	–
CCn1c(COc2ccc3ccccc3c2C)nnc1SCC(=O)Nc1cccc(C(=O)O)c1	25	–	–	–	–	–
O=S(=O)(NC1CCCC1)c1ccc(S(=O)(=O)N2CCc3ccccc32)cc1	–	–	–	–	29	–
CCOc1ccc(-c2cc(C(=O)N3CCN(c4ccccn4)CC3)c3ccccc3n2)cc1	–	–	–	–	–	–
Cc1sc2ncnc(N/N=C/c3ccc(O)cc3)c2c1C	–	–	–	–	–	–
CCN1C(=O)/C(=C/c2c(C)nn(C)c2C)SC1=S	30.5	–	–	–	–	–
N/C(=N\OC(=O)CSc1ccccc1)c1ccccn1	21	–	–	–	–	–
Cc1cc(C)c(-c2csc(NC(=O)c3cc([N+](=O)[O-])ccc3N3CCOCC3)n2)c(C)c1	–	–	–	–	36	–
O=c1[nH]c(C2CCN(S(=O)(=O)c3ccc4c(c3)OCCO4)CC2)nc2c1nnn2Cc1cccc(F)c1	–	–	–	–	79.2	–
COc1cccc(OC)c1OCCCc1c(C)n[nH]c1C	29.1	–	–	–	–	–
COc1cc(Cl)ccc1NC(=S)N(CCN1CCOCC1)C1CCN(C(C)=O)CC1	–	–	–	–	61.4	–
Cc1ccc(Oc2ccc(S(=O)(=O)Nc3ccc(C(=O)O)cc3)cc2)cc1	–	–	–	–	–	–
O=C(CCc1ccccc1)Nc1ccc(S(=O)(=O)NC2=NCCCCC2)cc1	–	–	–	–	–	–
Fc1cccc(Cc2noc(CN3CCCN(C4Cc5ccccc5C4)CC3)n2)c1	–	–	–	–	54	–
CCN(CC)CCOC(=O)C1(c2ccc(OC)c(OC)c2)CCCC1	–	–	–	–	–	–
Cc1ccc(-c2nc3sc4c(c3c(=O)n2N)CCCC4)cc1	37.7	–	–	–	–	–
NC(=O)c1c(NC(=O)c2ccccc2F)sc2c1CCC2	–	·	–	·	–	·
CCOc1ccc(C(=O)NCc2ccccn2)cc1	31	–	–	–	–	–
OC(COc1ccccc1)CN1CCN(C(c2ccccc2)c2ccccc2)CC1 (stereo unspecified)	–	–	–	–	–	–
NCCCCCc1nnc(SC/C=C/c2ccccc2)o1	–	–	–	–	38	–
COc1cccc(-c2sc3ccccc3c2-c2ccc(OCCN3CCCCC3)cc2)c1	–	–	–	–	34	–
CC1(C)CC(=O)C=C(c2cccc(OC(=O)c3ccc(-c4ccccc4)cc3)c2)C1=O	–	·	–	·	–	·
CC(C)N(CC#CCC(O)(c1ccccc1)c1ccccc1)C(C)C	–	–	–	–	–	–
COc1ccccc1NC(=O)C1=C(C)NC(=O)NC1c1ccc(C)cc1 (stereo unspecified)	–	–	–	–	32	–
O=C1NC(=O)C2(N1)c1ccccc1-c1ccccc12	–	·	–	·	–	·
